Compound activity as filed in PubChem BioAssay.
ASAP1 GAP inh: inhibitors of human ASAP1 ArfGAP activity, primary screen, biochemical, fluorescence polarization | Arf-GAP with SH3 domain, ANK repeat and PH domain-containing protein 1 (Homo sapiens), … | ASAP1-stimulated ARF1 GTP hydrolysis, GDP FP detection | inhibition, % at 16.5 µM | 360,000 compounds, 0.19% hits; in the data active = inhibition above about 25%
Target sequence (Q9ULH1 325-724 limits assumed): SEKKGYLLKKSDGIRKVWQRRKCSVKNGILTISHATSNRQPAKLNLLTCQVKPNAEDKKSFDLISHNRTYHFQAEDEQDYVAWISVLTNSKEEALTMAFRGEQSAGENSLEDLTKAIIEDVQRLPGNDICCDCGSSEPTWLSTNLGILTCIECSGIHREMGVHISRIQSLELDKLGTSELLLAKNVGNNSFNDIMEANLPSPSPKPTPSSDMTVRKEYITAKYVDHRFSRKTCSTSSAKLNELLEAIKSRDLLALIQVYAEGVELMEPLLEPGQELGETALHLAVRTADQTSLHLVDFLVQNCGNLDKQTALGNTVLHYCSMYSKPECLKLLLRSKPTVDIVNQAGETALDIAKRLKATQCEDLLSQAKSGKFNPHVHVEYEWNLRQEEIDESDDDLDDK
ARFGAP1 inhibitor: inhibitors of rat ARFGAP1 GAP activity, primary screen, biochemical, fluorescence polarization, GDP tracer. 360,000 compounds, 0.26% hits. inhibition, % at 16.5 µM. AID 651572, 2012. Arfgap1-stimulated ARF1 GTP hydrolysis, GDP FP detection;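 active = inhibition above a per-plate limit, mean inhibition of low control wells plus 3 SD, cut at about 25% in these data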
Target sequence (Q62848 1-136 limits assumed): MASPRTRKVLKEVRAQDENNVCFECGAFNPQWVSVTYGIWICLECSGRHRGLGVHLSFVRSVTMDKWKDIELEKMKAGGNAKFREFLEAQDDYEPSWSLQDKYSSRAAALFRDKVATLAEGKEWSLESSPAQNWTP
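System: truncated rat Arfgap1 GAP domain / Medium: HEPES-based buffer, pH 7.5 / Also added: N-terminally truncated human ARF1-GTP substrate / Incubation: enzyme reaction 120 min at 25 °C after 20 min preincubation / Measured by: FP of antibody-bound GDP Alexa 633 tracer, ex 620/em 688 nm / Replicates: singlicate, each compound tested once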
rCAG RNA binder: binders of r(CAG) RNA repeats, primary screen, biochemical, fluorescence; r(CAG) RNA repeat, TO-PRO-1 dye displacement fluorescence; inhibition, % at 3 µM; 370,000 compounds, 1.3% hits; AID 651821, 2012;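 active = inhibition above the plate cutoff, the mean of all test compounds on that plate plus 3 SD, cut at about 35% in these data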;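 also: higher means more dye released from RNA so lower well fluorescence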
NadD block: inhibitors of S. aureus NadD, primary screen, biochemical, colorimetric, uHTS. purified NadD enzyme, colorimetric absorbance read-out. Nicotinate-nucleotide adenylyltransferase NadD (Staphylococcus aureus N315). 360,000 compounds, 0.78% hits. inhibition, % at 20 µM. AID 602399, 2012; in the data active = inhibition above about 26%
A number is an active result; - = inactive; . = no result given. Hits are enriched below; roughly 2.2% of the tested compounds scored in any of these assays.

SMILES	ASAP1 GAP inh	ARFGAP1 inhibitor	rCAG RNA binder	NadD block
Cc1cccc(C)c1NC(=O)C(c1ccccc1)N1CCN(c2ccc(C(F)(F)F)cn2)CC1 (centres undefined)	-	-	-	-
Oc1c(C=C2N=c3ccccc3=N2)sc(=S)n1-c1ccccc1	-	-	-	-
S=c1[nH]nc(COc2ccccc2)n1/N=C/C=C/c1ccccc1	-	-	-	-
CCC(=O)NC(c1ccccc1OC)c1ccc2cccnc2c1O (centres undefined)	.	.	.	-
O=C(NCCc1ccccc1)OCc1cn(-c2cccc(F)c2F)nn1	.	.	-	.
COc1ccc(Cc2c(C3CCCCC3)nc3c(C)cc(Br)cn23)c(C)c1	-	-	-	-
O=C(Cc1ccc(Cl)c(Cl)c1)Nc1ccc(S(=O)(=O)Nc2ccon2)cc1	.	.	-	.
C/C(=N\NC(=O)c1cc2ccccc2cc1O)c1ccccn1	-	-	47	-
O=C(CSc1cccc[n+]1[O-])Nc1cc2c(cc1Cl)C(=O)c1ccccc1C2=O	-	-	-	34
COc1ccc(Cl)cc1NC(=O)COC(=O)c1cc(NS(=O)(=O)c2cccs2)ccc1O	-	-	-	33
COC1=C[C@H](C(=O)NCc2ccccc2)[C@H](C)[C@@H](c2ccccc2)CC1=O	.	.	-	.
O=C(CN1C(=O)/C(=C2\SC(=S)N(C3CCS(=O)(=O)C3)C2=O)c2ccccc21)Nc1ccc(F)cc1 (centres undefined)	-	-	-	-
O=C(CCSc1nc2ccccc2s1)N/N=C/c1c(O)ccc2ccccc12	-	-	-	30.3
Nc1[nH]n2c(=O)c3c(nc2c1N=Nc1ccc(Cl)cc1)CCCC3	-	-	-	31.8
OC(c1ccccc1)(c1ccccc1)C1CCN(CCCOc2cccc(F)c2)CC1	-	-	-	.
Brc1ccc(C2Nc3cccc4cccc(c34)N2)cc1	-	-	-	-
COc1cc(C)c(C(=O)Oc2cc(C)c(C(=O)O)c(O)c2C)c(O)c1C(=O)O	-	-	-	-
CCc1ccc2c(c1)C1(NN=C(c3cccc4ccccc34)S1)C(=O)N2 (centres undefined)	-	-	-	35
CCN(CC)C1Oc2cc3c(cc2C(c2cc(OC)c(OC)c(OC)c2)C1C)OCO3 (centres undefined)	-	-	-	-
N#CC1=C(SCC(=O)NC2CC2)NC(=O)C(C#N)C12CCCCC2 (centres undefined)	-	-	-	-
C#CCOCCOCCOCCNc1nc(N2CCN(C(=O)CCCCCCCCCCNC(=O)Cn3cc(CCCCCN)nn3)CC2)nc(N2CCN(C(=O)CCCCCCCCCCNC(=O)[C@H]([C@@H](C)CC)n3cc(CCCCN=C(N)N)nn3)CC2)n1	.	.	.	43
COc1cc(N(C)C)ccc1C=c1c2ccccc2n2c1cc(-c1ccccc1)[n+]2C	36	-	-	-
CCOc1ccccc1C(O)C1=CC(=O)c2ccccc2C1=O (centres undefined)	-	-	38	-
CC(C)c1cc(C(C)C)c(S(=O)(=O)N2CCC(c3cn4ccccc4n3)CC2)c(C(C)C)c1	.	.	-	.
O=C1C(Nc2ccccc2)=C/C(=N/S(=O)(=O)c2cccs2)c2ccccc21	.	.	.	-
SMILES	ASAP1 GAP inh	ARFGAP1 inhibitor	rCAG RNA binder	NadD block
CC1(C(=O)NCc2ccc(C(F)(F)F)cc2)CCN1Cc1ccc(-c2ccccc2)o1 (centres undefined)	-	-	-	-
Cn1c2ccccc2c2cc(/C=N/NC(=O)c3ccc(O)cc3O)ccc21	.	.	.	40
O=C(O)COc1ccccc1/C=C1\SC(=S)N(/N=C/c2ccccc2O)C1=O	-	-	-	-
Cc1cc(=O)n2[nH]c(N)c(N=Nc3ccccc3)c2n1	-	-	-	-
COc1ccc(C2(C(=O)Nc3ccc(S(=O)(=O)Nc4nc(C)cc(C)n4)cc3)CCCC2)cc1OC	-	-	-	-
COc1cccc(N=Nc2c(N)[nH]n3c(=O)cc(-c4ccccc4)nc23)c1	-	-	-	41.9
COc1ccc(C(=O)c2ccccc2)c2c(O)ccc(C(=O)c3ccccc3)c12	-	-	-	31
CC(CCC(C)C(C)(C)C)[C@@H]1CC[C@H]2C3C[C@H](OS(O)(=S)=S)[C@H]4C[C@H](OS(O)(=S)=S)[C@@H](OS(O)(=S)=S)C[C@]4(C)[C@H]3CC[C@]12C (some centres undefined) (tested in a mixture with another compound)	.	.	.	53
Cc1ccc(S(=O)(=O)N2[C@@H](c3ccc(C(C)(C)C)cc3)C(C(=O)O)=CC[C@H]2c2ccc(Cl)cc2)cc1	-	-	89	-
COc1ccc(-c2cc(-c3ccccc3)nc(SCC(=O)Nc3ncc(C)s3)c2C#N)cc1	-	-	-	34
O=C(N=Nc1c(O)[nH]c2ccc(Cl)cc12)c1cc(-c2cccs2)nc2ccccc12	-	-	-	34
Cc1ccc(Oc2ccccc2NC(=O)C2=COCCO2)cc1	-	-	-	-
OC[C@@H]1CN(Cc2ccc(F)cc2)C[C@H](n2cnc3c(NCc4ccc(F)cc4)ncnc32)O1	-	-	-	-
C#CCOCCOCCOCCNc1nc(N2CCN(C(=O)CCCCCCCCCCNC(=O)[C@H]([C@@H](C)CC)n3cc(CCCCCN)nn3)CC2)nc(N2CCN(C(=O)CCCCCCCCCCNC(=O)[C@H]([C@@H](C)CC)n3cc(CCCCN=C(N)N)nn3)CC2)n1	.	.	.	48
COc1cccc(C2CC(OCCF)=CC(=O)O2)c1 (centres undefined)	-	-	-	.
C#CCN1CC(N(C)CCOC(=O)c2cccs2)CS1(=O)=O (centres undefined)	.	.	-	.
CCN(CC)C(=O)Cn1nc(Cc2ccncc2)c2ccccc2c1=O	.	.	-	.
CN(/N=C\c1ccc(O)c(O)c1)c1nc(-c2ccccc2)cc(-c2ccccc2)n1	-	-	-	33
CCc1nc(N[C@@H](Cc2c[nH]c3ccccc23)C(=O)O)c2oc3ccccc3c2n1	-	-	36.5	-
CC(C)(C)c1ccc(OCc2ccc(C(=O)N/N=C/c3ccc(O)c(O)c3)cc2)cc1	-	-	-	72
CCCCCC(=O)Nc1cc(S(=O)(=O)O)cc2cc(S(=O)(=O)O)cc(O)c12	-	-	43	-
COc1ccc2c(c1)c(=O)oc1cc(OCC(=O)N3CCCC(C)C3)ccc12 (centres undefined)	41	43	-	-
CCn1c(C)cc(/C=C2\NC(=O)N(CC(=O)Nc3cccc(C)c3)C2=O)c1C	-	-	-	43
